Laboratory results taken from ChEMBL document CHEMBL4842350, “Discovery of a Novel Bromodomain and Extra Terminal Domain (BET) Protein Inhibitor, I-BET282E, Suitable for Clinical Progression” (J Med Chem, 2021).

Tests used:
[1] = target: T1, Bromodomain-containing protein 4 (Homo sapiens, UniProt O60885); experiment: Inhibition of BRD4 in human whole blood assessed as reduction in LPS-induced IL-6 secretion preincubated for 30 mins followed by LPS stimulation and measured after 24 hrs by MSD assay; format: tissue-based
[2] = Unbound fraction in Balb/C mouse blood at 100 to 1000 ng/ml by LC-MS/MS-based rapid equilibrium dialysis method; format: ADME, tissue-based; conditions: dose 100-1000 ng/ml
Summary of the method: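 Whole blood (male Balb/C mouse, male Wistar Han rat, male Beagle dog; human from one unmedicated donor) spiked to nominal 100 and 1000 ng/mL; 10 min at 37 °C, then rapid equilibrium dialysis against PBS 4 h at 37 °C, 100 rpm. Matrix-matched acetonitrile extraction, LC-MS/MS; mean of n = 6.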

[3] = Half life in CD1 mouse at 1 mg/kg/hr, iv measured upto 24 hrs by LC-MS/MS analysis; format: ADME, organism-based; conditions: in vivo
Summary of the method: (§1)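 Surgically cannulated male CD1 mice (n = 3), 1 h iv infusion via jugular vein at 1 mg/kg/h (0.2 mg/mL in 2% DMSO/98% 10% Kleptose HPB in saline, 5 mL/kg/h). Tail-vein blood to 24 h plus terminal cardiac sample at 26 h; LC-MS/MS, LLQ 5 ng/mL. Mean ± SD.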

[4] = Volume of distribution at steady state in Wistar Han rat at 1 mg/kg/hr, iv measured upto 26 hrs by LC-MS/MS analysis; format: ADME, organism-based; conditions: in vivo, read-out: Vdss
Cytochrome P450 2D6 = Cytochrome P450 2D6 (Homo sapiens, UniProt P10635); experiment: Inhibition of recombinant human CYP2D6 expressed in Escherichia coli using MMC as probe substrate incubated for 15 to 60 mins by fluorometric assay; format: ADME
Cytochrome P450 2D6, sequence (P10635 whole entry): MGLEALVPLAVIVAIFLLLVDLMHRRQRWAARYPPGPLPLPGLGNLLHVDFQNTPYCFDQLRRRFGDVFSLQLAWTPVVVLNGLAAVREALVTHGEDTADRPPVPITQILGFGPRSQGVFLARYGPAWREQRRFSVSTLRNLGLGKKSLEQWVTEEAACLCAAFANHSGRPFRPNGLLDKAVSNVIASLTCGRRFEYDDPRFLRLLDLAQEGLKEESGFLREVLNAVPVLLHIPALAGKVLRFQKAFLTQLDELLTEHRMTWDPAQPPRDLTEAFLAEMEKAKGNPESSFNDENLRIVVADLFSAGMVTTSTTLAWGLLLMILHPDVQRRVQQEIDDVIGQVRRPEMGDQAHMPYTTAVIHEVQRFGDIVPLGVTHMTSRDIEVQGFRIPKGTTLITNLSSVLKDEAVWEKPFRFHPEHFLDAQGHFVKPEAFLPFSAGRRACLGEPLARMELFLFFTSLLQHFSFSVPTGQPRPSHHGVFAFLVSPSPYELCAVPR
Summary of the method: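 Recombinant human CYPs coexpressed with NADPH reductase in E. coli bactosomes (0.1 mg protein/mL); profluorescent substrates ER (1A2), BMC (2C19), MMC (2D6), VividGreen or VividRed (3A4).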

[5] = Half life in Beagle dog at 1 mg/kg/hr, iv measured upto 28 hrs by LC-MS/MS analysis; format: ADME, organism-based, Canis lupus familiaris; conditions: in vivo
[6] = Clearance in CD1 mouse blood at 1.4 mg/kg/hr, iv measured upto 24 hrs by LC-MS/MS analysis
[7] = Volume of distribution at steady state in CD1 mouse at 1 mg/kg/hr, iv measured upto 24 hrs by LC-MS/MS analysis; format: ADME, organism-based; conditions: in vivo, read-out: Vdss; summary of the method: as §1
[8] = target: T1, Bromodomain-containing protein 4; experiment: Binding affinity to BRD4 (unknown origin) by ITC assay
[9] = target: T1, Bromodomain-containing protein 4; experiment: Binding affinity to BRD4 (unknown origin) assessed as change in melting temperature
[10] = target: T1, Bromodomain-containing protein 4; experiment: Inhibition of BRD4 in human PBMC assessed as reduction in LPS-induced IL-6 secretion incubated for 18 to 24 hrs by MSD assay
[11] = Metabolic stability in mouse hepatocytes assessed as intrinsic clearance per g liver tissue at 0.5 uM measured upto 120 mins by LC-MS/MS analysis; format: ADME, cell-based, Hepatocyte; conditions: 2 h
Summary of the method: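 Cryopreserved mouse hepatocytes at 0.7 million cells/mL in Williams Medium E, compound 0.5 μM final (also repeated at 0.05 μM), 37 °C. […] No-cell and no-compound controls.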

[12] = Oral bioavailability in Wistar Han rat at 3 mg/kg measured upto 24 hrs by HPLC-MS/MS analysis; conditions: in vivo
[13] = Tmax in Wistar Han rat at 1 mg/kg, po measured upto 24 hrs by HPLC-MS/MS analysis; format: ADME, organism-based; conditions: in vivo
Summary of the method: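 Oral suspension in 1% (w/v) hydroxypropylmethyl cellulose in water; male rats (n = 3) and male dogs (n = 4). AUC taken from 0 h to last quantifiable time point; Cmax is maximum observed plasma concentration; Tmax reported as median. Mean ± SD.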

IC50 [1]: 316 nM
fraction unbound [2]: 0.1
half-life [3]: 1.2 h
Vd [4]: 2.2 L/kg
IC50 (Cytochrome P450 2D6): > 50000 nM
half-life [5]: 1.8 h
clearance [6]: 23 mL/min/kg
Vd [7]: 1.9 L/kg
Activity [8]: 47.5 nM
ΔTm [9]: 9.9 °C
IC50 [10]: 100 nM
CLint [11]: < 0.86 mL/min/g liver
bioavailability [12]: 74%
Tmax [13]: 1 h
Compound: COC[C@@H](C)n1c(C2CCOCC2)nc2cnc3cc(-c4c(C)noc4C)c(OC)cc3c21
